Converted amounts (≈) assume the structure as drawn. Values belong to the molecule of their own block, whether it stands above or below them.
Assays:
Assay type in all cases: functional
HeLa = experiment: Cytostatic activity against HeLa cells; conditions: Homo sapiens, read-out: ED50 (the source's name)
Outline: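 HeLa cells at 10⁵ cells/mL in minimal Eagle's medium with 10% fetal calf serum, left 2–3 h at 37 °C in Leighton tubes to attach. Compound added as suspension in sterile saline with 0.05% Tween 80, 10% of final volume. Incubated 72 h at 37 °C. Growth from cell protein by Oyama–Eagle colorimetry; ED50 in μg/mL. 6-Mercaptopurine positive control.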

Mus musculus [1] = experiment: Number of cures on day 30 in mice bearing ECA tumor at 25 mg/kg
Outline: (§1)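 Ehrlich ascites carcinoma, about 5 × 10⁵ cells ip from a 7-day donor, in female ICR Swiss mice of 19–22 g. Nine ip doses at 24-h intervals from 24 h post-implant, in saline with 0.05% Tween 80, 0.4 mL. Groups of 7 treated, 30 controls; NCI protocols 1100/1200. Cures are survivors on day 30. 5-Fluorouracil 20 mg/kg/injection reference.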

Mus musculus [2] = experiment: Number of survivors on day 5 to that of number(7) of mice at 50 mg/kg ip in mice bearing ECA tumor was determined; conditions: route intraperitoneal
Outline: (§2)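 Female ICR Swiss mice (19–22 g) given about 5 × 10⁵ Ehrlich ascites carcinoma cells ip from a 7-day donor tumour. Starting 24 h later, nine ip doses at 24-h intervals, suspended in 0.9% NaCl with 0.05% Tween 80, 0.4 mL per injection. Groups of 7 treated and 30 controls. Read-out is survivors on day 5 over mice started.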

Mus musculus [3] = experiment: Difference in weight on day 5 in mice bearing ECA tumor at 25 mg/kg
Outline: (§3)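 Female ICR Swiss mice, 19–22 g, given about 5 × 10⁵ Ehrlich ascites cells ip from a 7-day donor. Starting 24 h later, nine daily ip doses suspended in 0.9% NaCl with 0.05% Tween 80, 0.4 mL. Groups of 7 treated, 30 controls, per NCI protocols 1100/1200. Value is weight difference (g) between test and control animals.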

Mus musculus [4] = experiment: Number of survivors on day 5 to that of number(7) of mice at 25 mg/kg ip in mice bearing ECA tumor was determined; conditions: route intraperitoneal; outline: as §2
Mus musculus [5] = experiment: Percent increase in median survival time of treated mice compared with controls at 25 mg/kg
Outline: (§4)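 Ehrlich carcinoma ascites in female ICR Swiss mice (19–22 g), about 5 × 10⁵ cells ip, per NCI protocols 1100/1200. From 24 h after implant, nine daily ip doses in saline with 0.05% Tween 80 (0.4 mL). Groups of 7 treated and 30 controls; 5-fluorouracil 20 (mg/kg)/injection as positive control. T/C × 100 taken from median survival time against controls; evaluation on day 30.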

Mus musculus [6] = experiment: Percent increase in median survival time of treated mice compared with controls at 50 mg/kg; outline: as §4
Mus musculus [7] = experiment: Number of cures on day 30 in mice bearing ECA tumor at 50 mg/kg; outline: as §1
Mus musculus [8] = experiment: Difference in weight on day 5 in mice bearing ECA tumor at 50 mg/kg; outline: as §3
Mus musculus [9] = experiment: Difference in weight on day 5 in mice bearing ECA tumor at 12.5 mg/kg; outline: as §3
Mus musculus [10] = experiment: Number of survivors on day 5 to that of number(7) of mice at 12.5 mg/kg ip in mice bearing ECA tumor was determined; conditions: route intraperitoneal; outline: as §2
Mus musculus [11] = experiment: Number of cures on day 30 in mice bearing ECA tumor at 12.5 mg/kg; outline: as §1
Mus musculus [12] = experiment: Percent increase in median survival time of treated mice compared with controls at 12.5 mg/kg; outline: as §4

SMILES: CCOC(=O)c1cc(CI)nn1C1O[C@@H](COC(C)=O)[C@H](OC(C)=O)[C@@H](OC(C)=O)[C@@H]1OC(C)=O (some centres not stated)
EC50 (HeLa): 2.5 µg/mL (≈ 4.1 µM)

SMILES: CCOC(=O)c1cc(CI)[nH]n1
EC50 (HeLa): > 100 µg/mL

SMILES: CCOC(=O)c1cc(CCl)nn1C1O[C@@H](COC(C)=O)[C@H](OC(C)=O)[C@@H](OC(C)=O)[C@@H]1OC(C)=O (some centres not stated)
EC50 (HeLa): 40 µg/mL (≈ 77.1 µM)

SMILES: CCOC(=O)c1cc(CI)nn1[C@@H]1O[C@H](COC(C)=O)[C@@H](OC(C)=O)[C@H]1OC(C)=O
EC50 (HeLa): 5.5 µg/mL (≈ 10.2 µM)

SMILES: NC(=O)c1cc(CI)[nH]n1
EC50 (HeLa): > 100 µg/mL

SMILES: NC(=O)c1cc(CCl)[nH]n1
EC50 (HeLa): > 100 µg/mL

SMILES: CCOC(=O)c1cc(CCl)[nH]n1
EC50 (HeLa): > 100 µg/mL

SMILES: CCOC(=O)c1cc(CCl)nn1C1O[C@H](COC(C)=O)[C@@H](OC(C)=O)[C@H](OC(C)=O)[C@H]1OC(C)=O (some centres not stated)
EC50 (HeLa): > 100 µg/mL

SMILES: CC(=O)OC[C@@H]1OC(n2nc(CI)cc2C(N)=O)[C@@H](OC(C)=O)[C@H](OC(C)=O)[C@H]1OC(C)=O (some centres not stated)
Cures (Mus musculus [1]): 1 | Survivors (Mus musculus [2]): 7 | Weight difference (Mus musculus [3]): -0.1 | Survivors (Mus musculus [4]): 7 | T/C (Mus musculus [5]): 105% | EC50 (HeLa): 2 µg/mL (≈ 3.44 µM) | T/C (Mus musculus [6]): 176% | Cures (Mus musculus [7]): 4 | Weight difference (Mus musculus [8]): -0.3

SMILES: CC(=O)OC[C@H]1O[C@@H](n2nc(C(N)=O)cc2CI)[C@H](OC(C)=O)[C@@H]1OC(C)=O
Cures (Mus musculus [1]): 4 | Weight difference (Mus musculus [9]): 0.3 | Survivors (Mus musculus [2]): 7 | Weight difference (Mus musculus [3]): -0.25 | Survivors (Mus musculus [4]): 7 | T/C (Mus musculus [5]): 141% | Survivors (Mus musculus [10]): 7 | Cures (Mus musculus [11]): 2 | T/C (Mus musculus [12]): 121% | EC50 (HeLa): 2 µg/mL (≈ 3.93 µM) | T/C (Mus musculus [6]): 100% | Cures (Mus musculus [7]): 1 | Weight difference (Mus musculus [8]): -0.5

SMILES: CC(=O)OC[C@H]1O[C@@H](n2nc(CI)cc2C(N)=O)[C@H](OC(C)=O)[C@@H]1OC(C)=O
Cures (Mus musculus [1]): 4 | Weight difference (Mus musculus [9]): -0.6 | Survivors (Mus musculus [2]): 7 | Weight difference (Mus musculus [3]): -0.4 | Survivors (Mus musculus [4]): 7 | T/C (Mus musculus [5]): 158% | Survivors (Mus musculus [10]): 7 | Cures (Mus musculus [11]): 2 | T/C (Mus musculus [12]): 131% | EC50 (HeLa): 1.5 µg/mL (≈ 2.95 µM) | T/C % (Mus musculus [6]): 63% | Weight difference (Mus musculus [8]): -0.6

Now from value to molecule:

EC50 (HeLa): 32 µg/mL (≈ 71.6 µM)
SMILES: CCOC(=O)c1cc(CCl)nn1[C@@H]1O[C@H](COC(C)=O)[C@@H](OC(C)=O)[C@H]1OC(C)=O

EC50 (HeLa): 12 µg/mL (≈ 28.7 µM)
SMILES: CC(=O)OC[C@H]1O[C@@H](n2nc(C(N)=O)cc2CCl)[C@H](OC(C)=O)[C@@H]1OC(C)=O

EC50 (HeLa): 18 µg/mL (≈ 36.7 µM)
SMILES: CC(=O)OC[C@@H]1OC(n2nc(CCl)cc2C(N)=O)[C@@H](OC(C)=O)[C@H](OC(C)=O)[C@H]1OC(C)=O (some centres not stated)

EC50 (HeLa): 26 µg/mL (≈ 62.2 µM)
SMILES: CC(=O)OC[C@H]1O[C@@H](n2nc(CCl)cc2C(N)=O)[C@H](OC(C)=O)[C@@H]1OC(C)=O

EC50 (HeLa): 12 µg/mL (≈ 24.5 µM)
SMILES: CC(=O)OC[C@H]1OC(n2nc(CCl)cc2C(N)=O)[C@H](OC(C)=O)[C@@H](OC(C)=O)[C@@H]1OC(C)=O (some centres not stated)

Reference: ChEMBL document CHEMBL1121454, “Alkylating nucleosides. 4. Synthesis and cytostatic activity of chloro- and iodomethylpyrazole nucleosides” (1980)
